Assay outcomes from PubChem BioAssay.
Only some compounds are listed: those with a hit (about 9.6% of all), similar ones and a draw of the others.
HCT116 bCat-KO: beta-catenin-lacking colon tumor cell growth suppression; HCT116 beta-catenin knockout viability, CellTiter-Glo, 60 h; hits give low values; actives 1.5% (n = 140,000); viability, % at 10 µM; AID 818;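 active means viability at or under a set limit, the compound median less 4 SD, cut at about 6% in these data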;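 further: 0% = Hyamine 1622 control at 20 µM and 100% = untreated cell control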
PMI act satM6P: activators of human phosphomannose isomerase at near-saturating mannose 6-phosphate | activation factor at 20 µM | coupled PMI enzyme assay, resazurin fluorescence, 20 min; hits give high values; 1 = untreated enzyme, 0 = substrate-free blank | AID 1216 | actives 0.34% (n = 190,000);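 active means activation factor of 2 or more at 20 µM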
Target sequence (P34949 whole entry, looked up): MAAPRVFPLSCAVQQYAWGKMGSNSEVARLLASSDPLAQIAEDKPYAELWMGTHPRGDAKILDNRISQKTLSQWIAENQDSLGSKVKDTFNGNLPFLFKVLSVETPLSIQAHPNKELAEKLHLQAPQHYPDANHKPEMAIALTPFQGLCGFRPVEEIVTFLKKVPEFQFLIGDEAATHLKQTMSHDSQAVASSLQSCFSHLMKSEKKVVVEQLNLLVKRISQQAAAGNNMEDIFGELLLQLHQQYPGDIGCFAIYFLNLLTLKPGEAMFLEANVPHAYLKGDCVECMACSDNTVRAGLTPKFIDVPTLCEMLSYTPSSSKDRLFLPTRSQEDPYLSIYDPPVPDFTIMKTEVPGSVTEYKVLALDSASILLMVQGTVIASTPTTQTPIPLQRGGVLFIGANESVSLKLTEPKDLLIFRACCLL
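Test system: Human PMI in coupled enzyme assay | Input: 15 ng/mL PMI | Medium: HEPES-buffered pH 7.4 with magnesium and detergent | Compound: One concentration, 20 µM, in 1% DMSO | Incubation: Enzyme reaction with compound 20 min at room temperature | Detection: Diaphorase-driven resazurin-to-resorufin fluorescence, excitation 544, emission 590 nm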
Lmaj promast: inhibitors of Leishmania major promastigote growth. inhibition, % at 10 µM. actives 9% (n = 200,000). Leishmania major promastigotes, resazurin fluorescence viability; in the data active means inhibition above about 50%;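 further: promastigotes grown with compound for 44 hours at 28 °C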
PTEN del growth: PTEN-deleted cell growth suppression. HCT116 PTEN-null viability, CellTiter-Glo, 60 h; hits give low values. viability, % at 10 µM. AID 827. actives 1.2% (n = 140,000);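 active means viability at or below a set limit, 4 SD under the median of all tested compounds, cut at about 3.7% in these data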;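 further: PTEN knockout HCT116 line with beta catenin targeted HCT116 as companion control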
PMI act: phosphomannose isomerase (human) activation. P34949. purified human PMI, coupled resazurin fluorescence, 20 min; hits give high values; 1 = vehicle control, 0 substrate-free wells. activation factor at 20 µM. actives 0.005% (n = 190,000);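 active means activation factor of 2 or more at 20 µM, relative to plate controls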
The depositor's hits bear a star; nt = not tested or not shown.

SMILES | HCT116 bCat-KO | PMI act satM6P | Lmaj promast | PTEN del growth | PMI act
CCNC(=O)NC(=O)C(C)OC(=O)C1CCN(S(=O)(=O)c2ccccc2C(=O)OC)CC1 (configuration not stated) | nt | 1 | -0.9 | nt | 1
C/C(=N\OCC(=O)Nc1c(C)cc(C)cc1C)c1ccc2c(c1)OCCO2 | 77.8 | 1 | 1.9 | 84.3 | 0.9
Cc1ccc(OCC(O)Cn2c(=N)n(CCN3CCCCC3)c3ccccc32)cc1 (configuration not stated) | 2.3* | 0.9 | 100.4* | 2.9* | 0.9
COc1ccc(C(CC(=O)Nc2ccccc2OC)n2cccc2)cc1 (configuration not stated) | 66.9 | 1 | 54.4* | 69.7 | 0.9
CC(C)(C)c1ccc(CN(Cc2ccccc2)C(c2ccccn2)c2nnnn2C(C)(C)C)cc1 (configuration not stated) | 38.2 | 0.8 | 76.8* | 27.6 | 0.8
c1ccc2sc(N3CCN(Cc4nnnn4CC4CCCO4)CC3)nc2c1 (configuration not stated) | 88.2 | 1.1 | -1.6 | 90.4 | 1.1
O=C(CNC(=O)c1cccs1)NCCN1CCC(Cc2ccccc2)CC1 | 90.9 | 0.9 | 5.5 | 92.6 | 0.8
Cc1cc(C(=O)OCC(=O)NC2CCS(=O)(=O)C2)c2ccccc2n1 (configuration not stated) | nt | 1 | -1.7 | nt | 1
CC(=O)NCCn1c(SCC(=O)NCCC2=CCCCC2)nc2ccccc2c1=O | 97.2 | 1 | 4.0 | 98.6 | 1
Nc1c(C(=O)NCCc2ccccc2)sc2nc(N3CCOCC3)c3c(c12)CCCC3 | nt | 0.9 | 15.4 | nt | 1
CC(=O)c1cccc(CN2CCN(C(C)C)C(CCO)C2)c1 (configuration not stated) | nt | 0.8 | 0.1 | nt | 0.8
Cc1cccc(CSc2nnc(-c3cccs3)n2Cc2ccco2)c1 | 80.5 | 1 | 90.2* | 68.4 | 0.9
O=C(CCCC(=O)N(CC(=O)NC1CCCC1)Cc1ccc2c(c1)OCO2)Nc1ccccn1 | 94.0 | 1 | -3.5 | 107.6 | 1
COc1ccccc1/C=N/NC(=O)CCn1cnc2ccccc21 | 89.5 | 1 | 0.9 | 92.0 | 0.9
O=C(NC1CCCCC1)C(c1ccc(O)cc1)N(CC1CCCO1)C(=O)C1COc2ccccc2O1 (configuration not stated) | 46.2 | 0.9 | 50.1* | 53.0 | 0.9
CCOc1ccc(S(=O)(=O)N(CC(=O)NC2CCCCC2C)Cc2ccco2)cc1 (configuration not stated) | 89.3 | 1 | 87.0* | 95.6 | 1.1
Fc1ccc(N/N=C(/c2ccccc2)c2ccccn2)cc1 | 78.4 | 2* | -4.3 | 77.6 | 1.4
O=C(Nc1ccc(S(=O)(=O)Nc2nccs2)cc1)c1ccc(N2C(=O)c3ccccc3C2=O)cc1 | nt | 1.1 | 100.6* | nt | 1.1
Cc1ccc(Cn2ncc(Cl)c(Cl)c2=O)cc1 | 2.7* | 1.1 | 60.2* | 1.7* | 1
OCCN(CCO)Cc1csc2ccccc12 | 81.1 | 1.1 | 23.3 | 90.7 | 1.1
Cc1nn(-c2cc(N3CCCCC3)ccc2N)c(=O)c2ccccc12 | 90.6 | 0.7 | -4.4 | 95.6 | 0.7
Cc1ccc(C)c(N2C(=O)CC(N3CCN(Cc4ccc5c(c4)OCO5)CC3)C2=O)c1 (configuration not stated) | 92.8 | 1 | 87.1* | 99.2 | 1.1
CCC(=O)c1ccc(OCC(O)CN(CCc2ccccc2)Cc2ccccc2)cc1 (configuration not stated) | 24.9 | 0.9 | 99.6* | 48.5 | 0.9
Cc1cccc(C(=O)Nc2ccc(C(=O)/C=C/c3cccnc3)cc2)c1 | 1.4* | 1.1 | 100.5* | 1.6* | 0.9
COc1ccccc1N(C)S(=O)(=O)c1ccc(C(=O)Nc2nc(C)cs2)cc1 | nt | 0.9 | 98.6* | nt | 0.8
SMILES | HCT116 bCat-KO | PMI act satM6P | Lmaj promast | PTEN del growth | PMI act
O=S1(=O)C=C(SCc2cccc(Cl)c2)Nc2ccccc21 | 96.1 | 1 | -0.8 | 84.8 | 1
CN(C)/C=C/C(=O)c1ccc(Cl)c([N+](=O)[O-])c1 | nt | 1.2 | 3.4 | nt | 1.1
CC1(C)CC(=O)C2=C(C1)OC(N)=C(C#N)C2Cc1ccccc1 (configuration not stated) | 78.2 | 0.9 | -1.0 | 82.7 | 0.9
Cc1ccc(C)c(Nc2c([N+](=O)[O-])cc(C(=O)N3CC(=O)Nc4ccccc43)cc2[N+](=O)[O-])c1 | 93.1 | 0.9 | 96.5* | 82.0 | 0.9
Cc1cccn2c(=O)c(/C=C(\C#N)C(=O)NC3CCS(=O)(=O)C3)c(N3CCC(C)CC3)nc12 (configuration not stated) | 69.0 | 0.9 | 2.9 | 58.3 | 0.9
N#Cc1ccc(OCC(=O)N/N=C(\CCC(=O)O)c2cccs2)cc1 | nt | 1 | -5.0 | nt | 1.1
CN1CCN(c2ccc(-c3ccc4ccccc4n3)cc2)CC1 | nt | 0.8 | 92.1* | nt | 0.9
O=C(NC1=NCCS1)c1ccccc1OCc1ccc(F)cc1 | nt | 1 | 36.8 | nt | 1
CCOC(=O)c1[nH]n(-c2ccc(Cl)cc2)c(=O)c1C | 97.7 | 1.1 | 52.2* | 95.0 | 1.2
CCOc1ccccc1CNC(=O)c1ccc(Sc2ccc(Cl)cc2)c(NC(C)=O)c1 | 81.7 | 0.9 | 85.2* | 86.5 | 0.9
CCCC(=O)NC(c1cccs1)c1cc([N+](=O)[O-])c2cccnc2c1O (configuration not stated) | 5.5* | 0.4 | -3.8 | 4.0 | 1
O=C(Nc1cccnc1)c1cccc(NC(=O)c2ccco2)c1 | 97.0 | 0.8 | 79.7* | 98.2 | 0.8
Cc1ccc(O)c(-n2nc3ccccc3n2)c1 | nt | 1 | -16.3 | nt | 0.9
CCCc1nc2ccccc2c(C(=O)OCC(=O)N2CCc3ccccc32)c1CC | 63.4 | 0.9 | 98.8* | 54.8 | 0.8
Cc1ccc(C2=C/C(=C/c3cccs3)C(=O)O2)cc1 | 91.0 | 1.1 | 37.9 | 93.4 | 1
N#C/C(=C\c1cn(CCOc2ccccc2)c2ccccc12)C(=O)NCC1CCCO1 (configuration not stated) | 80.7 | 0.8 | 22.9 | 80.1 | 0.8
CCOc1ccc(CCNc2ccc3nnc(-c4ccccc4)n3n2)cc1OCC | 60.1 | 1.1 | 77.3* | 18.3 | 1.1
COCCN(CCOC)S(=O)(=O)c1ccc(C(=O)Nc2nnc(C3CC3)o2)cc1 | 87.1 | 0.9 | -6.1 | 82.4 | 0.9
CC/C(=N\NC(=O)CSc1ncccn1)c1ccc2c(c1)OCCO2 | 95.7 | 1 | -8.8 | 102.2 | 1
COc1ccc(S(=O)(=O)N2CCC(N3CCCCC3)CC2)cc1 | 89.9 | 1.1 | 91.9* | 93.7 | 1
COc1ccc(Nc2ncnc3ccccc23)cc1 | 91.7 | 1.1 | 11.7 | 86.9 | 1.1
Cn1c(=O)c2c3c(sc2n2c(SCC(N)=O)nnc12)CC(C(C)(C)C)CC3 (configuration not stated) | 1.4* | 0.9 | 48.2 | 4.7 | 0.9
O=C(O)CN1C(=O)/C(=C/c2ccsc2)SC1=S | nt | 1.1 | -4.8 | nt | 1
N#C/C(=C/c1cn(-c2ccccc2)nc1-c1cccc(OCc2ccccc2)c1)C(=O)NCCCn1ccnc1 | 48.8 | 1 | 100.4* | 11.9 | 1.1
COc1ccccc1-c1nnc(NC(=O)c2ccc(S(=O)(=O)N(C)C)cc2)o1 | 52.9 | 1.1 | 14.8 | 56.4 | 1
CN([C@@H](Cc1ccc(OS(=O)(=O)c2cccc3cnccc23)cc1)C(=O)N1CCN(c2ccccc2)CC1)S(=O)(=O)c1cccc2cnccc12 | 63.5 | 0.8 | 98.2* | 63.3 | 0.9
CC/C=C\[C@H](O)[C@H](O)C1=C(C)C(=O)[C@]2(O1)C(=O)N[C@@](OC)(C(=O)c1ccccc1)C2O (some centres not stated) | nt | 0.6 | -12.1 | nt | 0.9
C=CCOc1ccc(-c2nc3c(c(=O)[nH]c(=O)n3CCCC)n2C)cc1OC | nt | 1 | 5.8 | nt | 1
